Source: ChEMBL document CHEMBL4616704, “Discovery of an Atropisomeric PI3Kβ Selective Inhibitor through Optimization of the Hinge Binding Motif” (ACS Med Chem Lett, 2020)

Tests used:
[1] = Apparent permeability across basolateral to apical side in human Caco2 cells at 10 uM after 1 to 2 hrs by LC/MS/MS analysis; type: ADME, cell-based; settings: Caco-2
[2] = Volume of distribution at steady state in Beagle dog at 1 mg/kg administered as iv infusion for 30 mins and measured after 24 hrs by ESI-LC/MS/MS analysis; type: ADME, organism-based, Canis lupus familiaris; settings: in vivo, read-out: Vdss
[3] = target: T1, Phosphatidylinositol 4,5-bisphosphate 3-kinase catalytic subunit beta isoform (Homo sapiens, UniProt P42338); test: Inhibition of PI3Kbeta in PTEN-deficient human MDA-MB-415 cells assessed as reduction in AKT phosphorylation at Ser473 residue after 2 hrs by mesoscale assay; type: cell-based
T1 sequence (P42338 whole entry, canonical isoform): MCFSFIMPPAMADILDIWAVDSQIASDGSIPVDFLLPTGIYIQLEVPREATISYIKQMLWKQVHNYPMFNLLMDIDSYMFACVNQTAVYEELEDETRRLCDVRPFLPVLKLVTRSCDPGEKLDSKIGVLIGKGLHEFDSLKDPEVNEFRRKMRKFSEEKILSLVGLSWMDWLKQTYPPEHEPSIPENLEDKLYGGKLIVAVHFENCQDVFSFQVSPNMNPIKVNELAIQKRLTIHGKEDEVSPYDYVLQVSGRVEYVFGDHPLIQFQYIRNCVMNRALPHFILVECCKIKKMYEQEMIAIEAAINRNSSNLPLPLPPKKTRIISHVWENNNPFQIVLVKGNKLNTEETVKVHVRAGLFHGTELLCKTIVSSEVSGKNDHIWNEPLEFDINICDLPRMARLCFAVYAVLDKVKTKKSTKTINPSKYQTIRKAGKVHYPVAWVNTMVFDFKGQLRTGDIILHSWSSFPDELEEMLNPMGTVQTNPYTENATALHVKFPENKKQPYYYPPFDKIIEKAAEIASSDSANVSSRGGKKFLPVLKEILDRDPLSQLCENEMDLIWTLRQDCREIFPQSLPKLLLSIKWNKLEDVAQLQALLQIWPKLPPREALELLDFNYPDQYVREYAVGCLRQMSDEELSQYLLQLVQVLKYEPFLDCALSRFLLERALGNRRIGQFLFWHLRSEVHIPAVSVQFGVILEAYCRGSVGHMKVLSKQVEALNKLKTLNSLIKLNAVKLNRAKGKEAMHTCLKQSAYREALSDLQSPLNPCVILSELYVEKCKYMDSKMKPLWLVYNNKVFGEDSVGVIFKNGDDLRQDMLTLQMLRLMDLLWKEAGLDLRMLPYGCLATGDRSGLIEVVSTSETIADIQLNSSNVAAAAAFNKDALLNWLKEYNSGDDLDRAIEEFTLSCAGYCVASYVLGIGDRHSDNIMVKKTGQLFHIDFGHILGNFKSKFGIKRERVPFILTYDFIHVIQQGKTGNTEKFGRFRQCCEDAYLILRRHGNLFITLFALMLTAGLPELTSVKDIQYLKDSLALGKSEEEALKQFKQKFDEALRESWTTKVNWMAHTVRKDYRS
In short: (§1)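 Cellular readout: pAKT1 Ser473 normalized to total AKT1, expressed as units pAKT1 Ser473 per nanogram total AKT1; cells treated under serum-free conditions.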

[4] = target: T1, Phosphatidylinositol 4,5-bisphosphate 3-kinase catalytic subunit beta isoform; test: Inhibition of PI3Kbeta in PTEN-deficient human LNCAP cells assessed as reduction in AKT phosphorylation at Ser473 residue after 2 hrs by mesoscale assay; type: cell-based; in short: as §1
[5] = Protein binding in rhesus monkey plasma at 1 mg/kg administered as iv infusion for 30 mins and measured after 24 hrs by ESI-LC/MS/MS analysis; type: ADME, organism-based, Macaca mulatta; settings: read-out: PPB (converted)
[6] = Ocular toxicity in Beagle dog assessed as irreversible damage by measuring retinal degeneration at 10 to 100 mg/kg/day administered for 7 days by microscopic analysis; type: organism-based, Canis lupus familiaris; settings: in vivo, 168 h
[7] = Volume of distribution at steady state in Sprague-Dawley rat at 1 mg/kg administered as iv infusion for 30 mins and measured after 24 hrs by ESI-LC/MS/MS analysis; type: ADME, organism-based; settings: in vivo, read-out: Vdss
[8] = Ocular toxicity in Beagle dog assessed as irreversible damage by measuring choroidal inflammation at 10 to 100 mg/kg/day administered for 7 days measured on day 6 by ERG and OCT analysis; type: organism-based, Canis lupus familiaris; settings: in vivo, 168 h
[9] = Terminal half life in Beagle dog at 1 mg/kg administered as iv infusion for 30 mins and measured after 24 hrs by ESI-LC/MS/MS analysis; type: ADME, organism-based, Canis lupus familiaris; settings: in vivo, read-out: beta t1/2 (converted)
[10] = Ocular toxicity in Beagle dog assessed as irreversible damage by measuring decrease response in visual stimuli at 10 to 40 mg/kg/day administered for 7 days and measured from day 4 to day 7; type: organism-based, Canis lupus familiaris; settings: in vivo, 168 h
[11] = Terminal half life in cynomolgus monkey at 1 mg/kg administered as iv infusion for 30 mins and measured after 24 hrs by ESI-LC/MS/MS analysis; type: ADME, organism-based, Macaca fascicularis; settings: in vivo, read-out: beta t1/2 (converted)
[12] = Apparent permeability across apical to basolateral side in human Caco2 cells at 10 uM after 1 to 2 hrs by LC/MS/MS analysis; type: ADME, cell-based; settings: Caco-2
[13] = Ocular toxicity in Beagle dog assessed as irreversible damage by measuring retinal necrosis at 10 to 100 mg/kg/day administered for 7 days by microscopic analysis; type: organism-based, Canis lupus familiaris; settings: in vivo, 168 h
[14] = Ocular toxicity in Beagle dog assessed as irreversible damage by measuring retinal detachment at 10 to 100 mg/kg/day administered for 7 days by microscopic analysis; type: organism-based, Canis lupus familiaris; settings: in vivo, 168 h
[15] = Ocular toxicity in Beagle dog assessed as irreversible damage by measuring ocular discharge at 10 to 40 mg/kg/day administered for 7 days and measured from day 4 to day 7; type: organism-based, Canis lupus familiaris; settings: in vivo, 168 h
[16] = Terminal half life in Sprague-Dawley rat at 1 mg/kg administered as iv infusion for 30 mins and measured after 24 hrs by ESI-LC/MS/MS analysis; type: ADME, organism-based; settings: in vivo, read-out: beta t1/2 (converted)
[17] = MRT in Sprague-Dawley rat at 1 mg/kg administered as iv infusion for 30 mins and measured after 24 hrs by ESI-LC/MS/MS analysis; type: ADME, organism-based; settings: in vivo
[18] = MRT in Beagle dog at 1 mg/kg administered as iv infusion for 30 mins and measured after 24 hrs by ESI-LC/MS/MS analysis; type: ADME, organism-based, Canis lupus familiaris; settings: in vivo
[19] = Clearance in Sprague-Dawley rat at 1 mg/kg administered as iv infusion for 30 mins and measured after 24 hrs by ESI-LC/MS/MS analysis; type: ADME, organism-based; settings: in vivo
[20] = target: T1, Phosphatidylinositol 4,5-bisphosphate 3-kinase catalytic subunit beta isoform; test: Inhibition of PI3Kbeta in PTEN-deficient human LNCaP C4-2 cells assessed as reduction in AKT phosphorylation at Ser473 residue after 2 hrs by mesoscale assay; type: cell-based; in short: as §1
[21] = Protein binding in Beagle dog plasma at 1 mg/kg administered as iv infusion for 30 mins and measured after 24 hrs by ESI-LC/MS/MS analysis; type: ADME, organism-based, Canis lupus familiaris; settings: read-out: PPB (converted)
[22] = Terminal half life in rhesus monkey at 1 mg/kg administered as iv infusion for 30 mins and measured after 24 hrs by ESI-LC/MS/MS analysis; type: ADME, organism-based, Macaca mulatta; settings: in vivo, read-out: beta t1/2 (converted)
[23] = Clearance in Beagle dog at 1 mg/kg administered as iv infusion for 30 mins and measured after 24 hrs by ESI-LC/MS/MS analysis; type: ADME, organism-based, Canis lupus familiaris; settings: in vivo
[24] = target: T1, Phosphatidylinositol 4,5-bisphosphate 3-kinase catalytic subunit beta isoform; test: Inhibition of PI3Kbeta in PTEN-deficient human ZR-75-1 cells assessed as reduction in AKT phosphorylation at Ser473 residue after 2 hrs by mesoscale assay; type: cell-based; in short: as §1
[25] = Clearance in cynomolgus monkey at 1 mg/kg administered as iv infusion for 30 mins and measured after 24 hrs by ESI-LC/MS/MS analysis; type: ADME, organism-based, Macaca fascicularis; settings: in vivo
Cytochrome P450 3A4 = Cytochrome P450 3A4 (Homo sapiens, UniProt P08684); test: Inhibition of human CYP3A4; type: ADME
Sequence of Cytochrome P450 3A4 (P08684 whole entry, the tested form may be a part): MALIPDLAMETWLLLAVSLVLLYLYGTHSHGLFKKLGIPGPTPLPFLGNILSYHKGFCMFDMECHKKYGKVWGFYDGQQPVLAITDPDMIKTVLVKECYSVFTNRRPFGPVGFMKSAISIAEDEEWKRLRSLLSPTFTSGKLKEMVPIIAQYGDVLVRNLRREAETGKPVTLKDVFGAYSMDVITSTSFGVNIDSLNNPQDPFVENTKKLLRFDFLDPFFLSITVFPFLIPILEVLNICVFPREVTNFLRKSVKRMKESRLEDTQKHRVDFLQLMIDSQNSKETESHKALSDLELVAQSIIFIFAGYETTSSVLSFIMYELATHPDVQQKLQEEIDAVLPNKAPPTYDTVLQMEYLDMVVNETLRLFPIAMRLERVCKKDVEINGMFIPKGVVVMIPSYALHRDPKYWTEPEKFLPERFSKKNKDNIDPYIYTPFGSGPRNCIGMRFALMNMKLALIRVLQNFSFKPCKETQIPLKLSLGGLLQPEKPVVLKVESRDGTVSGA

[26] = Protein binding in Sprague-Dawley rat plasma at 1 mg/kg administered as iv infusion for 30 mins and measured after 24 hrs by ESI-LC/MS/MS analysis; type: ADME, organism-based; settings: read-out: PPB (converted)
[27] = target: T1, Phosphatidylinositol 4,5-bisphosphate 3-kinase catalytic subunit beta isoform; test: Inhibition of PI3Kbeta in PTEN-deficient human PC3 cells assessed as reduction in AKT phosphorylation at Ser473 residue after 2 hrs by mesoscale assay; type: cell-based, PC-3; in short: as §1
[28] = Clearance in rhesus monkey at 1 mg/kg administered as iv infusion for 30 mins and measured after 24 hrs by ESI-LC/MS/MS analysis; type: ADME, organism-based, Macaca mulatta; settings: in vivo
[29] = MRT in cynomolgus monkey at 1 mg/kg administered as iv infusion for 30 mins and measured after 24 hrs by ESI-LC/MS/MS analysis; type: ADME, organism-based, Macaca fascicularis; settings: in vivo
[30] = Genotoxicity in Salmonella typhimurium by Ames test; type: toxicity; settings: salmonella enterica subsp. enterica serovar typhimurium
[31] = Volume of distribution at steady state in cynomolgus monkey at 1 mg/kg administered as iv infusion for 30 mins and measured after 24 hrs by ESI-LC/MS/MS analysis; type: ADME, organism-based, Macaca fascicularis; settings: in vivo, read-out: Vdss
[32] = Ocular toxicity in Beagle dog assessed as irreversible damage by measuring dilated pupils at 10 to 40 mg/kg/day administered for 7 days and measured from day 4 to day 7; type: organism-based, Canis lupus familiaris; settings: in vivo, 168 h
[33] = Oral bioavailability in Beagle dog at 5 mg/kg dosed via gavage after 24 hrs by ESI-LC/MS/MS analysis; type: ADME, organism-based, Canis lupus familiaris; settings: in vivo
[34] = Oral bioavailability in cynomolgus monkey at 5 mg/kg dosed via gavage after 24 hrs by ESI-LC/MS/MS analysis; type: ADME, organism-based, Macaca fascicularis; settings: in vivo
[35] = Clearance in human hepatocytes at 1 uM measured up to 250 mins by UHPLC-HRMS analysis; type: ADME, cell-based, Hepatocyte
[36] = Oral bioavailability in Sprague-Dawley rat at 5 mg/kg dosed via gavage after 24 hrs by ESI-LC/MS/MS analysis; type: ADME, organism-based; settings: in vivo
[37] = Ocular toxicity in Beagle dog assessed as irreversible damage by measuring red conjuctiva at 10 to 40 mg/kg/day administered for 7 days and measured from day 4 to day 7; type: organism-based, Canis lupus familiaris; settings: in vivo, 168 h

Papp B→A at 10 µM [1]: 32 ×10⁻⁶ cm/s | Vd [2]: 2.5 L/kg | EC50 [3]: 15 nM | EC50 [4]: 31 nM | fraction unbound at 24 h [5]: 0.19 | Vd [7]: 2.5 L/kg | half-life [9]: 5.5 h | half-life [11]: 4.1 h | Papp A→B at 10 µM [12]: 22 ×10⁻⁶ cm/s | half-life [16]: 1.2 h | MRT [17]: 1.3 h | MRT [18]: 7.3 h | clearance [19]: 32.8 mL/min/kg | EC50 [20]: 24 nM | fraction unbound at 24 h [21]: 0.14 | half-life [22]: 4.4 h | clearance [23]: 5.67 mL/min/kg | EC50 [24]: 5 nM | clearance [25]: 4.17 mL/min/kg | IC50 (Cytochrome P450 3A4): 24000 nM | fraction unbound at 24 h [26]: 0.16 | EC50 [27]: 12 nM | clearance [28]: 7.83 mL/min/kg | MRT [29]: 5.2 h | Vd [31]: 1.3 L/kg | bioavailability [33]: 76% | bioavailability [34]: 35% | CLH at 1 µM [35]: 3.17 mL/min/kg | CLH ([35]; 250 min, 1 µM): 3 mL/min/kg | bioavailability [36]: 53%
Compound: Cc1nc2c(-c3nnc[nH]3)cc(-c3ccnc(C#N)c3)cc2n1-c1ccnc2c(F)ccc(F)c12
Activity [6]: Toxic | Activity [8]: Toxic | Activity [10]: Toxic | Activity [13]: Toxic | Activity [14]: Toxic | Activity [15]: Toxic | Activity [30]: Non-Toxic | Activity [32]: Toxic | Activity [37]: Toxic
